In series [1] the target is T1, Dihydroorotate dehydrogenase (quinone), mitochondrial (Homo sapiens, UniProt Q02127). As to the kind of experiment: Inhibition of DHOH in human ARN8 cells assessed as increase in YOYO3 positive cells at 20 nM incubated for 48 hrs in presence of pan-caspase inhibitor, Z-VAD-FMK measured every 2 hrs by YOYO-3 staining based live cell imaging analysis. The gist of the method: (§1)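 ARN8 cells seeded at 4×10^3 per well and left 24 h, then given 20 nM compound in medium containing 2 µM caspase-3/7 substrate and 0.3 µM YOYO-3 (0.2% DMSO). Where indicated, 100 µM uridine or 20 µM Z-VAD-FMK was added. Cells imaged every 2 h for 48.5 h in an IncuCyte. Positive-cell counts per mm² normalized to confluence %; mean ± SD of three technical replicates.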

Series [2] in a line: Metabolic stability in CD-1 mouse liver microsomes assessed as half life at 1 uM incubated for 60 mins by LC-MS/MS analysis. It is filed as ADME, Microsome. The following applies: CD-1, mouse, liver microsomes. In short, it runs like this:
(§2)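 Compound at 1 µM with 1.0 mg/mL human or mouse liver microsomes in 50 mM potassium phosphate pH 7.4, preincubated 5 min at 37 °C. Started with 1 mM NADPH (or blank buffer). Quenched with cold acetonitrile containing glipizide at 0, 5, 15, 30, 60 min. Parent loss tracked by LC-MS/MS in MRM mode; t½ = 0.693/k from slope of peak-area ratio versus time.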
For orientation: Liver microsomes are vesicles of endoplasmic reticulum, rich in cytochrome P450 enzymes.

The nature of series [3]: Cytotoxicity against human HNDF cells assessed as reduction in cell viability incubated for 72 hrs by SRB assay. It is filed as cell-based. Particulars: Homo sapiens, 72 h; read-out: IC50. In short, it runs like this:
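Human normal dermal fibroblasts seeded at 15×10^2 per well and left 24 h, then exposed to compound for 72 h with 0.1% DMSO final. Cells fixed with TCA at 4 °C for 1 h, stained with SRB, solubilized in 10 mM Tris and read at 490 nm. Values normalized to DMSO control. Tabulated means come only from experiments where IC50 fell below 10 000 nM.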

The target of series [4] is T1, Dihydroorotate dehydrogenase (quinone), mitochondrial. As to the kind of experiment: Inhibition of DHOH in human ARN8 cells assessed as gammaH2AX level at 20 nM incubated for 24 hrs treated with pan-capse inhibitor, Z-VAD-FMK for 4.5 hrs prior to harvesting by Western blot analysis. In kind it is cell-based. In short, it runs like this: (§3)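 ARN8 cells treated 24 h at 20 nM, with 20 µM Z-VAD-FMK or vehicle added 4.5 h before harvest. Etoposide arm was 20 µM for 1 h alongside Z-VAD-FMK. Lysates normalized for protein and analysed by western blot for p53, p-Ser15 p53, γ-H2AX, H2AX and cleaved PARP (85 kDa) against stain-free total-protein loading.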

The target is the same in series [5]. The series can be described thus: Inhibition of […] in human ARN8 cells assessed as decrease in Bcl2 protein expression at 20 nM incubated for 24 hrs by Western blot analysis. In kind it is cell-based.
The target is the same in series [6]. The series can be described thus: Inhibition of DHODH in human ARN8 cells assessed as induction of DNA damage by measuring increase in gammaH2AX level at 20 nM incubated for 24 hrs by Western blot analysis. In kind it is cell-based. In short, it runs like this:
(§4)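 ARN8 cells seeded at 15×10^4 per well and left 24 h. Treated 24 h at 20 nM, or with etoposide at 20 µM for 1 h, with 100 µM uridine where indicated. Lysates made in LDS buffer and protein-normalized, then run on 4–15% gels and transferred to PVDF. Phospho-proteins blocked in BSA, others in milk; primary antibodies overnight at 4 °C, ECL detection. Loading judged by stain-free total protein.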
A general note: Immunoblotting shows a protein as a band on a membrane.

Series [7] shares this target. The series can be described thus: Inhibition of recombinant human DHODH using dihydroorotic acid as substrate measured for 68 mins by DCIP based colorimetric assay.
Series [8] has the same target. As to the kind of experiment: Inhibition of DHOH in human ARN8 cells assessed as increase in cleaved PARP level at 20 nM incubated for 24 hrs by Western blot analysis. It is filed as cell-based. In short, it runs like this:
as §3

Series [9] shares this target. The series can be described thus: Inhibition of DHOH in human ARN8 cells assessed as increase in YOYO3 positive cells at 20 nM incubated for 48 hrs in presence of 100 uM […], uridine measured every 2 hrs by YOYO-3 staining based live cell imaging analysis. The gist of the method: as §1
Series [10] has the same target. The series can be described thus: Inhibition of recombinant human DHODH using dihydroorotic acid as substrate in presence of 2 nM of DHODH by DCIP assay.
Series [11] shares this target. The series can be described thus: Inhibition of DHODH in human ARN8 cells assessed as activation of p53-dependent transcription at 0.05 to 10 uM incubated for 16 hrs by CPRG assay. In kind it is cell-based. The gist of the method: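 ARN8 cells carrying the RGCΔFos-LacZ p53 reporter seeded at 2×10^4 per well and left 24 h, then treated 16 h (0.1% DMSO final, ±100 µM uridine). Cells washed, lysed and frozen at −20 °C for at least 2 h. β-galactosidase measured with CPRG substrate at pH 7.5, read at 590 nm after 24 h. Result is fold change vs DMSO; mean ± SD of three technical replicates.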

Series [12] has the same target. The series can be described thus: Inhibition of DHOH in human ARN8 cells assessed as increase in YOYO3 positive cells at 20 nM incubated for 48 hrs measured every 2 hrs by YOYO-3 staining based live cell imaging analysis. The gist of the method:
as §1

Series [13] shares this target. As to the kind of experiment: Inhibition of DHODH in human ARN8 cells assessed as increase in p53 level at 20 nM incubated for 24 hrs by Western blot analysis. In kind it is cell-based. In short, it runs like this: as §4
Series [14] shares this target. The series can be described thus: Inhibition of DHODH in human ARN8 cells assessed as induction of DNA damage by measuring increase in p53 phosphorylation at Ser15 at 20 nM incubated for 24 hrs in presence of pan-caspase inhibitor, Z-VAD-FMK by Western blot analysis. In kind it is cell-based. In short, it runs like this:
as §3

Series [15] is described as follows: Metabolic stability in human liver microsomes assessed as half life at 1 uM incubated for 60 mins by LC-MS/MS analysis. In kind it is ADME, Microsome. Particulars: liver microsomes. In short, it runs like this:
as §2

Series [16] has as its target T1, Dihydroorotate dehydrogenase (quinone), mitochondrial. As to the kind of experiment: Inhibition of DHODH in human ARN8 cells assessed as induction of DNA damage by measuring increase in p53 phosphorylation at Ser15 at 20 nM incubated for 24 hrs in presence of 100 uM […], uridine by Western blot analysis. It is filed as cell-based. In short, it runs like this: as §4

Series [17] has the same target. The series can be described thus: Inhibition of […] in human ARN8 cells assessed as decrease in Bcl2 protein expression at 20 nM incubated for 24 hrs in presence of pan-caspase inhibitor, Z-VAD-FMK by Western blot analysis. It is filed as cell-based.
Series [18] has the same target. As to the kind of experiment: Inhibition of DHODH in human ARN8 cells assessed as DNA damage by measuring Chk2 phosphorylation at Thr68 at 20 nM incubated for 24 hrs by Western blot analysis. It is filed as cell-based. In short, it runs like this: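 ARN8 cells treated 24 h before lysis in LDS buffer and protein normalization. Western blot blocked in 5% BSA/TBS-T, primary antibody overnight at 4 °C, HRP secondary and ECL detection. Loading taken from stain-free total protein.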

The target is the same in series [19]. As to the kind of experiment: Inhibition of DHOH in human ARN8 cells assessed as increase in caspase 3/7 activity at 20 nM incubated for 48 hrs in presence of pan-caspase inhibitor, Z-VAD-FMK by live cell imaging analysis. It is filed as cell-based. In short, it runs like this:
as §1

The target is the same in series [20]. As to the kind of experiment: Inhibition of DHODH in human ARN8 cells assessed as induction of DNA damage by measuring increase in p53 phosphorylation at Ser15 at 20 nM incubated for 24 hrs by Western blot analysis. It is filed as cell-based. In short, it runs like this:
as §4

The target is the same in series [21]. As to the kind of experiment: Inhibition of DHOH in human ARN8 cells assessed as increase in caspase 3/7 activity at 20 nM incubated for 48 hrs by live cell imaging analysis. It is filed as cell-based. The gist of the method:
as §1

The structures appear in SMILES notation. Activity calls are given as the source filed them.

T1 sequence (Q02127 whole entry): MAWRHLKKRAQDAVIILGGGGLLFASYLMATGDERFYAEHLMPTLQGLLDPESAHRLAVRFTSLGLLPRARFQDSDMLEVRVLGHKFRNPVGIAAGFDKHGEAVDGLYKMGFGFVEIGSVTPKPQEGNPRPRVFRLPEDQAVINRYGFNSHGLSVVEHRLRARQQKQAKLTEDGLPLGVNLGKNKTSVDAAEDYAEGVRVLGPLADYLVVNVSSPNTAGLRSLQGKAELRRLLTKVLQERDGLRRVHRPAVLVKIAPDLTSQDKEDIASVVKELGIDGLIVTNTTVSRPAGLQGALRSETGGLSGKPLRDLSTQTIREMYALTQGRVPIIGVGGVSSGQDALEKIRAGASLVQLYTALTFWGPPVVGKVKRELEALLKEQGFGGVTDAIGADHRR

The half-life is the time needed for the level to fall by half in the phase considered. As a reminder, the IC50 is the point on the concentration scale where inhibition reaches its midpoint. `O=C(N[C@@H]1CCCc2c1cnn2-c1ccccc1F)c1ncn2c1CCCC2`: the inhibition result in series [1], in series [4], in series [9], in series [16], in [18] and in [19] was “inactive” each time. For the same molecule, the half-life at 1 µM in series [2] is 36 min; in [15], over 60 min. In addition, the IC50 is over 10 µM in series [3], under 5 nM in [7] and 2.3 nM in series [10]. The inhibition entry in series [5], in series [6], in [8], in series [11], in [12] and in series [13] was “Active” each time. The inhibition result in series [14], in series [17], in [20] and in series [21] was “Active” throughout.
